# The source made the active and inactive calls. No cut-off for these calls is given here.
# Key:
# [1] = system: HEK293; assay: Reduction in Bcl-xL expression in p53 deficient HEK293 cells at LC50 level after 48 hrs by Western blot method; format: functional, cell-based; conditions: Homo sapiens
# [2] = Retention time of the compound by HPLC method; format: physicochemical
# [3] = Drug hydrolysis in pH 7.4 PBS buffer assessed as first order rate constant for andrographolide formation by HPLC method; format: physicochemical
# Outline: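 Compound in PBS pH 7.4 without enzyme; unreacted parent quantified by HPLC at time intervals. Decay fitted to first-order rate equation to give rate constant and half-life.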
# [4] = system: HEK293; assay: Reduction in Bcl-xL expression in HEK293 cells at LC50 level after 48 hrs by Western blot method; format: functional, cell-based; conditions: Homo sapiens
# [5] = system: Calf thymus DNA; assay: Binding affinity to calf thymus DNA assessed as reduction of DNA absorption band at 260 nanometer at 3.33 to 20 uM after 2 hrs by UV-visible absorption spectroscopy; format: nucleic-acid assay; conditions: Bos taurus
# Outline: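 CT-DNA at fixed […] in 50 mM Tris-HCl/NaCl pH 7.5, incubated with compound for 2 h at 37 °C, scanned 200–400 nm after dilution. Spectra normalized at 230 nm. Fraction bound q from absorbance near 260 nm; Boltzmann fit, Kb as reciprocal of half-saturation concentration.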
# [6] = system: HEK293; assay: Induction of apoptosis in HEK293 cells at 20 uM after 48 hrs by propidium iodide staining based flow cytometry relative to untreated control; format: functional, Homo sapiens
# [7] = system: HEK293; assay: Induction of apoptosis in HEK293 cells at 15 uM after 48 hrs by propidium iodide staining based flow cytometry (reference value: 24.26 +/- 0.8%); format: functional, Homo sapiens
# [8] = system: HEK293; assay: Induction of cell cycle arrest in HEK293 cells assessed as accumulation at G2/M phase at 15 uM after 48 hrs by propidium iodide staining based flow cytometry (reference value: 2.63 +/- 0.7%); format: functional, Homo sapiens
# [9] = Binding affinity to GC-28 DNA (unknown origin) minor groove by DAPI staining based spectrophotometry
# Outline: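 DAPI–DNA complex fluorescence read at 460 nm emission band; test compound added to the preformed complex and loss of fluorescence followed.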
# [10] = system: HEK293; assay: Induction of cell cycle arrest in HEK293 cells assessed as accumulation at G1 phase at 15 uM after 48 hrs by propidium iodide staining based flow cytometry (reference value: 53.21 +/- 0.8%); format: functional, Homo sapiens
# [11] = target: Nuclear factor NF-kappa-B complex (Homo sapiens) (UniProt Q00653+P19838+Q04206); assay: Inhibition of NFkappaB (unknown origin) expressed in HEK293 cells assessed as reduction in transcriptional activity at 5 uM after 48 hrs by luciferase reporter gene assay; format: cell-based
# Sequence of Nuclear factor NF-kappa-B complex (Homo sapiens) (P19838 whole entry, looked up): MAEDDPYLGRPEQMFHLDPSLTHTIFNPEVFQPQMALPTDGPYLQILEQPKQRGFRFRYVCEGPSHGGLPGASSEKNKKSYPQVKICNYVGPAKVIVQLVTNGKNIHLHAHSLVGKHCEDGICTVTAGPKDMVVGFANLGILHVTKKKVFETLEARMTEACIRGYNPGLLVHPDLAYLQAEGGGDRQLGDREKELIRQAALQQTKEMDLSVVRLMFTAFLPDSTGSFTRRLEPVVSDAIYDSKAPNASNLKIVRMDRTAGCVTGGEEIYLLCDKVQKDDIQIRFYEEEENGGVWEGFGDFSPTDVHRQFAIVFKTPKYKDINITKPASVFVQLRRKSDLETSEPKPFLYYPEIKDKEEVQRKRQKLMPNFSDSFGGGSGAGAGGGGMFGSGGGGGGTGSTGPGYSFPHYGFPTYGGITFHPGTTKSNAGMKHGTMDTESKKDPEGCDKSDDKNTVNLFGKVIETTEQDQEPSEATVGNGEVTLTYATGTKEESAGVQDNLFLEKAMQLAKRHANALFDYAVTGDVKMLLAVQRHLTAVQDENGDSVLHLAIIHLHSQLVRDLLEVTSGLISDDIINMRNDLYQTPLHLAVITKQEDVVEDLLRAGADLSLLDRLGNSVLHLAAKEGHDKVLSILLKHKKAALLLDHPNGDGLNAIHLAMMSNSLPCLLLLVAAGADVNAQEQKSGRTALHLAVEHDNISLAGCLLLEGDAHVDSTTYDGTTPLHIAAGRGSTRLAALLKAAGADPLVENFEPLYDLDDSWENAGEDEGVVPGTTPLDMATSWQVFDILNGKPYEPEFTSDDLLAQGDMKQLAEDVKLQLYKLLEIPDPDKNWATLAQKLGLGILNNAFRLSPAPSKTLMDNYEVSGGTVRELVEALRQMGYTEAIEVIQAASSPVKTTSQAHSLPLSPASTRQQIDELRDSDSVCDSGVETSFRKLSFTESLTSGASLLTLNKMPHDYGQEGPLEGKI
# Sequence of Nuclear factor NF-kappa-B complex (Homo sapiens) (Q00653 whole entry, looked up): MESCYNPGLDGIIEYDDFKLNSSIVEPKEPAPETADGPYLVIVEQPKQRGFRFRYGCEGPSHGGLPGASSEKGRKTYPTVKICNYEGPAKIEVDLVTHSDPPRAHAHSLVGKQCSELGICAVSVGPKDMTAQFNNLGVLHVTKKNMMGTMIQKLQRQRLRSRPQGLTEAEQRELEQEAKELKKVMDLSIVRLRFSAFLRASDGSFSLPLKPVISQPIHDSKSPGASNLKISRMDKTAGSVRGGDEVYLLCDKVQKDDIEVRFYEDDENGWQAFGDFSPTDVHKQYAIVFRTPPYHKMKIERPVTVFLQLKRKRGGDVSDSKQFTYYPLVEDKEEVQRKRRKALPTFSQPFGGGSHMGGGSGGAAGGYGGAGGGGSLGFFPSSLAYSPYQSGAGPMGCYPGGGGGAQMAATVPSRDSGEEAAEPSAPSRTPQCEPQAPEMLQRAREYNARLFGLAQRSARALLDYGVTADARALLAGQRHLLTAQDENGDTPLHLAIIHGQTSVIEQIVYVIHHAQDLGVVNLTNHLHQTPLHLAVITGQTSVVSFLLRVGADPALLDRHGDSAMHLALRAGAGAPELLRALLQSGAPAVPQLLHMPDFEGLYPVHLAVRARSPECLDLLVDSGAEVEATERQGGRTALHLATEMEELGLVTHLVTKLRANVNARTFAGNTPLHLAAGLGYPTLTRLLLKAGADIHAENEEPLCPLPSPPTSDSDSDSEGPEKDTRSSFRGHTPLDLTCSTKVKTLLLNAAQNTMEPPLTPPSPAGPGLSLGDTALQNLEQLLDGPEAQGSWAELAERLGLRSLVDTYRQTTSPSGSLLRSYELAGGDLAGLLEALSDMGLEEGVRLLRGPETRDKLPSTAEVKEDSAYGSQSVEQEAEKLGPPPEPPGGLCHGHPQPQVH
# Sequence of Nuclear factor NF-kappa-B complex (Homo sapiens) (Q04206 whole entry, looked up): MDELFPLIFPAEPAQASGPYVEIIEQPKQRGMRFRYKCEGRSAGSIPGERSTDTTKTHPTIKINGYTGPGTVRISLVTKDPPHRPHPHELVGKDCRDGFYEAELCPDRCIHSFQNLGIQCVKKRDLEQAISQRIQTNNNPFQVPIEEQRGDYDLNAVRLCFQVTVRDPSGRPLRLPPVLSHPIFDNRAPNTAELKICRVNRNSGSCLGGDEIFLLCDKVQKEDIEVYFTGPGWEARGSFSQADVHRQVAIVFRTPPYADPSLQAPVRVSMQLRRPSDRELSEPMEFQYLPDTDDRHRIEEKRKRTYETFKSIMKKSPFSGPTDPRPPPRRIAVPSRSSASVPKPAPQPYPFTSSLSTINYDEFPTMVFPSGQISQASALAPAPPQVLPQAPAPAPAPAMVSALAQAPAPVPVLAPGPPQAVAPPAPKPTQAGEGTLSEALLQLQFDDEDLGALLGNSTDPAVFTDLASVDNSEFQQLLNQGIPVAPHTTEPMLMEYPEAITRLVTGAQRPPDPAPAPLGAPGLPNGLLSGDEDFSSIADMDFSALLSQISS
# Outline: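 HEK-293 at 70% confluence transfected by calcium phosphate with NF-kB luciferase ([…]) and b-Gal ([…]) plasmids, 6–8 h, then fresh serum medium 12 h; treated 48 h, lysed, luciferase read and normalized to b-galactosidase. Three independent experiments.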
# [12] = Hydrolysis half life in pH 7.4 PBS buffer assessed as andrographolide formation by HPLC method; format: physicochemical
# [13] = system: HEK293; assay: Induction of apoptosis in HEK293 cells at 5 to 20 uM after 48 hrs by DAPI staining based fluorescence microscopy; format: functional, cell-based; conditions: Homo sapiens
# [14] = system: HEK293; assay: Induction of cell cycle arrest in HEK293 cells assessed as accumulation at S phase at 20 uM after 48 hrs by propidium iodide staining based flow cytometry (reference value: 19.9 +/- 0.5%); format: functional, Homo sapiens
# [15] = system: HEK293; assay: Increase in p53 expression in HEK293 cells at LC50 level after 48 hrs by Western blot method; format: functional, cell-based; conditions: Homo sapiens
# [16] = system: HEK293; assay: Induction of cell cycle arrest in HEK293 cells assessed as accumulation at G2/M phase at 20 uM after 48 hrs by propidium iodide staining based flow cytometry (reference value: 2.63 +/- 0.7%); format: functional, Homo sapiens
# [17] = system: HEK293; assay: Cytotoxicity against HEK293 cells after 48 hrs by MTT assay; format: functional; conditions: Homo sapiens, HEK293, 48 h; read-out: LC50 (the source's name)
# Outline: (§1)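 Cells seeded at 10,000 per well and exposed to increasing compound concentrations for 48 h. After a PBS wash, MTT (2.5 mg/mL) was added for 6 h at 37 °C, then detergent (10% NP-40, 4 mM HCl), and absorbance was read at 570 nm. LC50 is the concentration causing 50% cell death. Values are means of three independent experiments.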
# [18] = system: HEK293; assay: Induction of cell cycle arrest in HEK293 cells assessed as accumulation at S phase at 10 uM after 48 hrs by propidium iodide staining based flow cytometry (reference value: 19.9 +/- 0.5%); format: functional, Homo sapiens
# [19] = system: HEK293; assay: Increase in PARP cleavage in p53 deficient HEK293 cells at LC50 level after 48 hrs by Western blot method; format: functional, cell-based; conditions: Homo sapiens
# [20] = system: HEK293; assay: Induction of apoptosis in HEK293 cells assessed as apoptotic nuclei formation at 5 uM after 48 hrs by DAPI staining based fluorescence microscopy; format: functional, cell-based; conditions: Homo sapiens
# [21] = Induction of DNA adduct formation (unknown origin) using guanosine in presence of glacial acetic acid at 75 degC incubated for 12 hrs by LC-MS method
# Outline: (§2)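 Model reaction of compound with guanosine in glacial acetic acid at 75 °C, heated up to 12 h; adduct sought by TLC and LCMS.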
# [22] = system: MCF7; assay: Cytotoxicity against human MCF7 cells after 48 hrs by MTT assay; format: functional; conditions: MCF7, 48 h, read-out: LC50 (the source's name); outline: as §1
# [23] = system: HEK293; assay: Induction of cell cycle arrest in HEK293 cells assessed as accumulation at G1 phase at 5 uM after 48 hrs by propidium iodide staining based flow cytometry (reference value: 53.21 +/- 0.8%); format: functional, Homo sapiens
# [24] = system: Vero; assay: Cytotoxicity against african green monkey Vero cells after 48 hrs by MTT assay; format: cell-based; conditions: chlorocebus sabaeus; outline: as §1
# [25] = system: HEK293; assay: Reduction in NFkappaB expression in HEK293 cells at LC50 level after 48 hrs by Western blot method; format: functional, cell-based; conditions: Homo sapiens
# [26] = system: HEK293; assay: Induction of apoptosis in HEK293 cells at 5 uM after 48 hrs by propidium iodide staining based flow cytometry (reference value: 24.26 +/- 0.8%); format: functional, Homo sapiens
# [27] = system: HEK293; assay: Increase in Bax expression in p53 deficient HEK293 cells at LC50 level after 48 hrs by Western blot method; format: functional, cell-based; conditions: Homo sapiens
# [28] = system: HEK293; assay: Induction of cell cycle arrest in HEK293 cells assessed as accumulation at G1 phase at 10 uM after 48 hrs by propidium iodide staining based flow cytometry (reference value: 53.21 +/- 0.8%); format: functional, Homo sapiens
# [29] = Induction of DNA adduct formation (unknown origin) using guanosine in presence of glacial acetic acid at 75 degC incubated for 12 hrs by TLC method; outline: as §2
# [30] = system: HEK293; assay: Induction of cell cycle arrest in HEK293 cells assessed as accumulation at G2/M phase at 5 uM after 48 hrs by propidium iodide staining based flow cytometry (reference value: 2.63 +/- 0.7%); format: functional, Homo sapiens
# [31] = Cytotoxicity against human MCF10A cells after 48 hrs by MTT assay; format: cell-based; conditions: mcf-10a; outline: as §1
# [32] = system: HEK293; assay: Increase in Bax expression in HEK293 cells at LC50 level after 48 hrs by Western blot method; format: functional, cell-based; conditions: Homo sapiens
# [33] = system: HEK293; assay: Increase in p53 expression in p53 deficient HEK293 cells at LC50 level after 48 hrs by Western blot method; format: functional, cell-based; conditions: Homo sapiens
compound,measurement,setting,value
C=C1CC[C@@H]2[C@](C)(CO)[C@H](O)CC[C@@]2(C)[C@@H]1C/C=C1/C(=O)OC[C@H]1OC(=O)CI,Activity,[1],inactive
same,Retention_time,[2],26.9 min
same,K,[3],0.02 min⁻¹
same,Activity,[4],Active
same,Activity,[5],Active
same,fold change (FC),[6],>5
same,Activity,[7],78.5%
same,Activity,[8],1.28%
same,Activity,[9],Active
same,Activity,[10],14.8%
same,fold change (FC),[11],5
same,t1/2,[12],35 min
same,Activity,[13],Dose-dependent effect
same,Activity,[14],1.66%
same,Activity,[15],Active
same,Activity,[16],0.69%
same,CC50,[17],8 µM
same,Activity,[18],7.57%
same,Activity,[19],inactive
same,Activity,[20],Active
same,Activity,[21],inactive
same,CC50,[22],6 µM
same,Activity,[23],24.77%
same,LC50,[24],45 µM
same,Activity,[25],Active
same,Activity,[26],43.09%
same,Activity,[27],inactive
same,Activity,[28],15.6%
same,Activity,[29],inactive
same,Activity,[30],2.14%
same,LC50,[31],> 40 µM
same,Activity,[32],Active
same,Activity,[33],inactive
